≈ marks a conversion by molar mass, not a printed value.
How the values were obtained:
[1] = Aqueous solubility at pH 1; format: physicochemical
[2] = Cmax in Beagle dog at 3 mg/kg, po dosed as aqueous suspension of Labrafil M 1944CS/DMAC/polysorbate 80, 85:10:5 (v/v) after 2 to 4 hrs by LC/MS/MS analysis; format: ADME, organism-based, Canis lupus familiaris; parameters: dose 3 mg/kg, route oral; conditions: in vivo
Outline: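 Fasted male beagle dogs dosed orally at 1 mL/kg: 2 mg/kg as 0.2% polysorbate 80 in 0.5% methylcellulose suspension (n = 4) or 3 mg/kg in Labrafil M 1944CS/DMAC/polysorbate 80 85:10:5 (n = 2). Femoral vein blood 0.25–24 h; plasma by LC/MS/MS.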

Rattus norvegicus [3] = test: Total plasma concentration in Sprague-Dawley rat at 3 mg/kg, po after 1 to 3 hrs by LC/MS/MS analysis; format: ADME, organism-based; parameters: dose 3 mg/kg, route oral; conditions: in vivo
[4] = Drug metabolism in bile duct cannulated Sprague-Dawley rat assessed as unchanged parent drug remaining in bile at 20 mg/kg, po after 24 hrs by HPLC/UV/MS analysis; format: ADME, organism-based; parameters: dose 20 mg/kg, route oral; conditions: read-out: Activity
Outline: (§1)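 Male Sprague–Dawley bile duct cannulated rats (n = 3) dosed orally at 20 mg/kg in PEG/ethanol 90:10; vehicle-dosed controls (n = 3). Bile and urine pooled over 0–24 h, acetonitrile-precipitated and profiled by HPLC/UV/MS (Hydro-RP column, PDA 200–550 nm, positive-ion full and data-dependent scans).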

Rattus norvegicus [5] = test: Ex vivo receptor occupancy of CRF1 receptor in Sprague-Dawley rat brain parietal assessed as inhibition of [125I]sauvagine binding at 0.56 mg/kg, po after 90 mins by autoradiography; format: functional; conditions: 1.5 h
[6] = AUC in Sprague-Dawley rat at 10 mg/kg, po dosed as aqueous suspension of 1% polysorbate 80 in 0.5% methylcellulose after 0.25 to 24 hrs by LC/MS/MS analysis; format: ADME, organism-based; parameters: time upper 24 hr, time lower 0.25 hr, dose 10 mg/kg, route oral; conditions: in vivo
[7] = Drug metabolism in bile duct cannulated Sprague-Dawley rat assessed as GSH adduct formation in urine at 20 mg/kg, po after 24 hrs by HPLC/UV/MS analysis; format: ADME, organism-based; parameters: dose 20 mg/kg, route oral; conditions: in vivo; outline: as §1
[8] = Half life in Sprague-Dawley rat at 2 mg/kg, iv by LC/MS/MS analysis; format: ADME, organism-based; parameters: dose 2 mg/kg, route intravenous; conditions: in vivo
[9] = Metabolic stability in human liver microsomes assessed as compound remaining at 3 uM after 10 mins by HPLC/UV/MS analysis; format: ADME, Microsome; conditions: read-out: Stability
[10] = Dissociation constant, pKa by spectrophotometric titration method; format: physicochemical
Outline: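 Spectrophotometric titration over pH 2–11 in varying acetonitrile/water mixtures, extrapolated to 0% cosolvent.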

Rattus norvegicus [11] = test: Anxiolytic activity in Sprague-Dawley rat assessed as decrease in exit latency at 1 mg/kg, po after 60 mins by defensive withdrawal test relative to control; format: functional; parameters: scale not given: the % may be the effect or the level left
Outline: (§2)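 Rats placed in a darkened chamber within an open illuminated field; time to emerge measured 60 min after oral dosing (0.56–3 mg/kg), n = 8; percent decrease in exit latency versus vehicle-treated animals, p < 0.05 significance.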

Liver microsomes = test: Metabolic stability in NADPH-fortified human liver microsomes assessed as GSH adduct formation at 10 uM after 30 mins by HPLC/UV/MS analysis; format: ADME, Microsome; conditions: 0.5 h
Outline: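 Pooled rat or human liver microsomes 1 mg/mL, 10 μM substrate, 100 mM potassium phosphate pH 7.4, 37 °C, started with NADPH-regenerating system (1.3 mM NADP+, 3.3 mM glucose-6-phosphate, 3.3 mM MgCl2, 0.5 U/mL G6PDH); GSH 5 mM in trapping runs. Sampled 0 and 30 min, acetonitrile quench; abundance as UV peak area (330–340 nm) fraction of all drug-related components by HPLC/UV/MS.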

[12] = molecular target: T1, Corticotropin-releasing factor receptor 1 (Homo sapiens, UniProt P34998); test: (§3) Antagonist activity at CRF1 receptor in human Y79 cells assessed as inhibition of CRF-stimulated cAMP production after 30 mins by HTRF analysis; format: functional, cell-based
T1 sequence (P34998 whole entry): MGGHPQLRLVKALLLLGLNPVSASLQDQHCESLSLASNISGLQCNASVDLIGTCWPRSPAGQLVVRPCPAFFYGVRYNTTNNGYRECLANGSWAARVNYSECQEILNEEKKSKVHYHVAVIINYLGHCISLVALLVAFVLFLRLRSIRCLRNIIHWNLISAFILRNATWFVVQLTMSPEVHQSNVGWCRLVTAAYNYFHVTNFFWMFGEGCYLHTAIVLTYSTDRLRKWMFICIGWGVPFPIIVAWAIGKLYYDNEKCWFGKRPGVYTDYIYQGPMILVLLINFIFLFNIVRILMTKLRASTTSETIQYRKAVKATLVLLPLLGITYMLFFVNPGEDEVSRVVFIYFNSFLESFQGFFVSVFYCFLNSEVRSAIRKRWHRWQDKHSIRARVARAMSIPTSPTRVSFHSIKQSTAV

[13] = molecular target: T2, Corticotropin-releasing factor receptor 1 (Homo sapiens) (UniProt P34998); test: as §3; format: functional, cell-based
T2 sequence (whole entry): T1 sequence (P34998 whole entry)

Rattus norvegicus [14] = test: Anxiolytic activity in Sprague-Dawley rat assessed as decrease in exit latency at 3 mg/kg, po after 60 mins by defensive withdrawal test relative to control; format: functional; parameters: scale not given: the % may be the effect or the level left; outline: as §2
[15] = Clearance in Sprague-Dawley rat at 2 mg/kg, iv after 0.17 to 24 hrs by LC/MS/MS analysis; format: ADME, organism-based; parameters: dose 2 mg/kg, route intravenous; conditions: in vivo
Rattus norvegicus [16] = test: Plasma free concentration in Sprague-Dawley rat at 1 mg/kg, po after 1 to 3 hrs by LC/MS/MS analysis; format: ADME, organism-based; parameters: dose 1 mg/kg, route oral; conditions: in vivo
[17] = Oral bioavailability in Sprague-Dawley rat at 10 mg/kg dosed as aqueous suspension of Labrafil M 1944CS/DMAC/polysorbate 80, 85:10:5 (v/v) after 0.25 to 24 hrs by LC/MS/MS analysis; format: ADME, organism-based; conditions: in vivo
[18] = Drug metabolism in bile duct cannulated Sprague-Dawley rat assessed as GSH adduct formation in bile at 20 mg/kg, po after 24 hrs by HPLC/UV/MS analysis; format: ADME, organism-based; parameters: dose 20 mg/kg, route oral; conditions: in vivo; outline: as §1
[19] = Clearance in Beagle dog at 2 mg/kg, iv after 0.17 to 24 hrs by LC/MS/MS analysis; format: ADME, organism-based, Canis lupus familiaris; parameters: dose 2 mg/kg, route intravenous; conditions: in vivo
Outline: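 Male beagle dogs (n = 4), 2 mg/kg iv in propylene glycol:ethanol 90:10 (v/v), 1 mL/kg infused over 5 min at 0.2 mL/kg/min; femoral vein blood at 0.17–24 h; plasma frozen at –20 °C, analysed by LC/MS/MS.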

[20] = molecular target: T3, Corticotropin-releasing factor receptor 1 (Rattus norvegicus, UniProt P35353); test: Displacement of [125I]Tyr-o-CRF from CRF1 receptor in rat frontal cortex homogenate by binding titration assay; format: tissue-based
T3 sequence (P35353 whole entry): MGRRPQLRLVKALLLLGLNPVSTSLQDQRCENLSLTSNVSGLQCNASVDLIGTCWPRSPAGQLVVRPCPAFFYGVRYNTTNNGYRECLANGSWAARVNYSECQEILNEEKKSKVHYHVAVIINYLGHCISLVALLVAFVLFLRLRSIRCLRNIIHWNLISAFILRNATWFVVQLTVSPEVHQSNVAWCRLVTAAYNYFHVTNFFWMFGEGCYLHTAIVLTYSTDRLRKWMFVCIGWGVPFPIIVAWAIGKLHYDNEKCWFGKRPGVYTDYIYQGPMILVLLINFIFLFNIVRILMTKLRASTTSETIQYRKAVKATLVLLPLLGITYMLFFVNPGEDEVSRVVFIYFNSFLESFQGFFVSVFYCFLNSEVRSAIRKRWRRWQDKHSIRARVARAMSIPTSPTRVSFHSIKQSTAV

solubility [1]: 3 µg/mL (≈ 7.4 µM)
Cmax [2]: 1400 nM
concentration (Rattus norvegicus [3]): 140 nM
dose excreted at 24 h [4]: 3%
AUC [6]: 4.1 µM·h
Activity [7]: 0.1%
half-life [8]: 9.3 h
remaining at 10 min, 3 µM [9]: 74%
pKa [10]: < 2
Activity (Liver microsomes): 1%
IC50 [12]: 1.9 nM
inhibition [13]: Dose-dependent effect
clearance [15]: 29 mL/min/kg
Cp(f) (Rattus norvegicus [16]): 1.6 nM
bioavailability [17]: 66%
Activity [18]: 0.1%
clearance [19]: 7.3 mL/min/kg
IC50 [20]: 0.86 nM
SMILES: COC[C@H](C1CC1)n1cc(C#N)nc(Nc2cc(C)c(OC(F)F)nc2C)c1=O
inhibition in vivo at 0.56 mg/kg (Rattus norvegicus [5]): 39%
Activity (Rattus norvegicus [11]): 28%
Activity (Rattus norvegicus [14]): 56%

— ChEMBL document CHEMBL1154735, “A strategy to minimize reactive metabolite formation: discovery of (S)-4-(1-cyclopropyl-2-methoxyethyl)-6-[6-(difluoromethoxy)-2,5-dimethylpyridin-3-ylamino]-5-oxo-4,5-dihydropyrazine-2-carbonitrile as a potent, orally bioavailable corticotropin-releasing factor-1 receptor antagonist” (J Med Chem, 2009)
